Laboratory results reported in publication PMC3836752 (Organic letters, 2013).

Experiments:
BamL [1] = target: T1, BamL (Bacillus velezensis, UniProt D3VMM1); experiment: BamL methylation assay, ESI-MS endpoint / LC-MS; format: biochemical; details: for conversion into dimethylated product / dimethylation by BamL: condition A: 16 h endpoint assay, BamL in the presence of SAM, ESI-MS/HRMS and LC-MS
T1 sequence (D3VMM1 1-270): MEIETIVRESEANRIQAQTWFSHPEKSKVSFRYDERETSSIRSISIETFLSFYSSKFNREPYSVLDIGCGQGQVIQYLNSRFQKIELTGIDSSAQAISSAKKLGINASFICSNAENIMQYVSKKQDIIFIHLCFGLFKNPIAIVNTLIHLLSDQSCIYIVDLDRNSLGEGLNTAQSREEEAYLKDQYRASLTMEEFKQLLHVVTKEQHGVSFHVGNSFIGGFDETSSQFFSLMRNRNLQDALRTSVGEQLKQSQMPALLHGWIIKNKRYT
Summary of the method: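 Test compounds were incubated with BamL and scored as substrates by conversion of starting material. Two conditions were used: a standard assay, and a more stringent 1 h assay (condition B) with lower enzyme and substrate concentrations for finer resolution of substrate efficiency.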

BamL [2] = target: T1, BamL; experiment: ITC binding assay with BamL; details: for Kd: BamL
Summary of the method: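 Test compounds were titrated with BamL by isothermal titration calorimetry. The binding isotherms were fitted to give Kd and thermodynamic binding parameters. The same titration was applied to a minimal arginine amide ligand.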

BamL [3] = target: T1, BamL; details: cited from earlier work; for processing by BamL: Arg-containing tetrapeptides as substrate mimics
Bacillus anthracis = details: against Bacillus anthracis; ref 1b; cited from earlier work

Compound | conversion into dimethylated product (BamL [1]) | dimethylation by BamL (BamL [1]) | Kd (BamL [2]) [nM] | processing by BamL (BamL [3]) | also measured
C=CCOC(=O)c1csc([C@@H](N)CCCNC(=N)N)n1 [compound 2] | left detectable levels of unconverted starting material | dimethylated by BamL | 2200 | – | increase in affinity for BamL versus 17 (2 vs. 17) (BamL [2]; addition of a single thiazole to Arg-NH2): two orders of magnitude
CCOC(=O)c1csc(-c2nc(-c3csc([C@@H](N)CCCNC(=N)N)n3)oc2C)n1 [compound 3] | full conversion | dimethylated by BamL | 1700 | – | processing by BamL compared to 2 (BamL [1]; 3 compared to 2, differences in affinity not solely responsible): enhanced processing; conversion into dimethylated product (reaction completeness) (BamL [1]; condition B: more stringent 1 h assay, lower concentrations of enzyme and substrate, ESI-MS): nearly complete; reaction efficiency with BamL (BamL [1]; three azole rings compared with one azole, conditions A and B): reaction efficiency increases substantially; affinity for BamL relative to monoazole 2 (BamL [2]): marginally higher affinity; thermodynamic origin of stronger interaction compared to 2 (BamL [2]; analysis of Gibbs free energy terms, 3 compared to 2): primarily entropically driven
N=C(N)NCCC[C@H](N)C(N)=O [compound 17, Arg-NH2] | – | – | – | – | conversion to (CH3)2-Arg-NH2 by BamL (BamL [3]): inefficiently converted
RAAA | – | – | – | unprocessed by BamL | –
RGGG | – | – | – | unprocessed by BamL | –
plantazolicin [PZN] | – | – | – | – | antibacterial action (Bacillus anthracis): highly discriminating antibacterial action against Bacillus anthracis
